Experiments:
[1] = target: Choline kinase alpha (Homo sapiens, UniProt P35790); assay: Inhibition of recombinant human Choline kinase alpha using [methyl-14C]choline chloride as substrate after 30 mins by autoradiography
Outline: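 Extracts from cells expressing recombinant human ChoK were incubated 30 min at 37 °C in 100 mM Tris pH 8, 10 mM MgCl2, 10 mM ATP and [methyl-14C]choline chloride. Reaction stopped on ice with 500 mM EDTA. Choline and phosphocholine were separated by silica TLC (0.9% NaCl:methanol:ammonium hydroxide 50:70:5) and quantified by electronic autoradiography. IC50 came from a Hill-equation least-squares fit of PCho/(PCho+Cho) versus inhibitor concentration.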

[2] = test system: HT-29; assay: Cytotoxicity against human HT-29 cells after 72 hrs by MTT assay; format: functional, cell-based
Outline: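 HT-29 cells grown in DMEM with 10% FBS at 37 °C, 95% humidity, 5% CO2. Seeded and held 24 h, then exposed to increasing concentrations in fresh medium for 72 h, quadruplicate wells per concentration. Viability by MTT absorbance at 595 nm. IC50 from a plot of log OD versus log drug concentration.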

Sequence of Choline kinase alpha (P35790 whole entry): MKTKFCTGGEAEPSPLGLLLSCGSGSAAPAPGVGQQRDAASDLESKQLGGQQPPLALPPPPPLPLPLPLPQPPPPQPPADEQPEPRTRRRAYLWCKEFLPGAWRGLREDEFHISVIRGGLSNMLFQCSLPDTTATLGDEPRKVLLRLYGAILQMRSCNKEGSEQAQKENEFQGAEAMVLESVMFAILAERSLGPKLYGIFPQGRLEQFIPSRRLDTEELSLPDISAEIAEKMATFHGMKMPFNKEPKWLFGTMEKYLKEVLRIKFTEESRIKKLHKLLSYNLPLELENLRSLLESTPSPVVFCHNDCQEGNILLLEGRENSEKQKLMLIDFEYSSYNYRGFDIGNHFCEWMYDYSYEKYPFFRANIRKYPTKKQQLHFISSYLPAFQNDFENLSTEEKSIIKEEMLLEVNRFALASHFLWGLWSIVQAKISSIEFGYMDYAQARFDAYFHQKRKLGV

| SMILES | IC50 [1] [µM] | IC50 ([2]; Homo sapiens, HT-29, 72 h) [µM] | IC50 ([2]; ht-29) [µM] |
| --- | --- | --- | --- |
| CN(C)C(=O)C[n+]1ccc(-c2nc(-c3ccc(-c4ccc(-c5nc(-c6cc[n+](CC(=O)N(C)C)cc6)c(C(F)(F)C(F)(F)C(F)(F)F)o5)cc4)cc3)oc2C(F)(F)C(F)(F)C(F)(F)F)cc1 | 4.25 | 2.5 |  |
| CN(C)C(=O)C[n+]1ccc(-c2nc(-c3ccc(-c4ccc(-c5nc(-c6cc[n+](CC(=O)N(C)C)cc6)c(C(F)(F)C(F)(F)F)o5)cc4)cc3)oc2C(F)(F)C(F)(F)F)cc1 | 2 |  | 5.5 |
| FC(F)(F)c1oc(-c2ccc(C(c3ccc(-c4nc(-c5cc[n+](CCCl)cc5)c(C(F)(F)F)o4)cc3)(C(F)(F)F)C(F)(F)F)cc2)nc1-c1cc[n+](CCCl)cc1 | 12.5 | 13.8 |  |
| CN(C)C(=O)C[n+]1ccc(-c2nc(-c3ccc(C(c4ccc(-c5nc(-c6cc[n+](CC(=O)N(C)C)cc6)c(C(F)(F)F)o5)cc4)(C(F)(F)F)C(F)(F)F)cc3)oc2C(F)(F)F)cc1 | 6.15 | > 20 |  |
| OCC[n+]1ccc(-c2nc(-c3ccc(C(c4ccc(-c5nc(-c6cc[n+](CCO)cc6)c(C(F)(F)C(F)(F)F)o5)cc4)(C(F)(F)F)C(F)(F)F)cc3)oc2C(F)(F)C(F)(F)F)cc1 [listing 1 of 2 here] | 4.2 |  | 7.7 |
| OCC[n+]1ccc(-c2nc(-c3ccc(-c4ccc(-c5nc(-c6cc[n+](CCO)cc6)c(C(F)(F)C(F)(F)F)o5)cc4)cc3)oc2C(F)(F)C(F)(F)F)cc1 | 9.65 | 0.84 |  |
| OCC[n+]1ccc(-c2nc(-c3ccc(C(c4ccc(-c5nc(-c6cc[n+](CCO)cc6)c(C(F)(F)C(F)(F)F)o5)cc4)(C(F)(F)F)C(F)(F)F)cc3)oc2C(F)(F)C(F)(F)F)cc1 [listing 2 of 2 here] | 4.4 | 6 |  |
| CN(C)C(=O)C[n+]1ccc(-c2nc(-c3ccc(-c4ccc(-c5nc(-c6cc[n+](CC(=O)N(C)C)cc6)c(C(F)(F)F)o5)cc4)cc3)oc2C(F)(F)F)cc1 | 0.3 | 4 |  |
| CN(C)C(=O)C[n+]1ccc(-c2nc(-c3ccc(-c4nc(-c5cc[n+](CC(=O)N(C)C)cc5)c(C(F)(F)C(F)(F)F)o4)cc3)oc2C(F)(F)C(F)(F)F)cc1 | 15 | > 50 |  |
| OCC[n+]1ccc(-c2nc(-c3ccc(-c4ccc(-c5nc(-c6cc[n+](CCO)cc6)c(C(F)(F)C(F)(F)C(F)(F)F)o5)cc4)cc3)oc2C(F)(F)C(F)(F)C(F)(F)F)cc1 | 17.3 | 2.26 |  |
| OCC[n+]1ccc(-c2nc(-c3ccc(-c4ccc(-c5nc(-c6cc[n+](CCO)cc6)c(C(F)(F)F)o5)cc4)cc3)oc2C(F)(F)F)cc1 [listing 1 of 2 here] | > 20 |  | 1.85 |
| CN(C)C(=O)C[n+]1ccc(-c2nc(-c3ccc(-c4nc(-c5cc[n+](CC(=O)N(C)C)cc5)c(C(F)(F)F)o4)cc3)oc2C(F)(F)F)cc1 | 1.35 | > 50 |  |
| OCC[n+]1ccc(-c2nc(-c3ccc(C(c4ccc(-c5nc(-c6cc[n+](CCO)cc6)c(C(F)(F)C(F)(F)C(F)(F)F)o5)cc4)(C(F)(F)F)C(F)(F)F)cc3)oc2C(F)(F)C(F)(F)C(F)(F)F)cc1 | 13.5 | 6.35 |  |
| FC(F)(F)C(F)(F)c1oc(-c2ccc(C(c3ccc(-c4nc(-c5cc[n+](CCCl)cc5)c(C(F)(F)C(F)(F)F)o4)cc3)(C(F)(F)F)C(F)(F)F)cc2)nc1-c1cc[n+](CCCl)cc1 | 14.2 | 9.3 |  |
| OCC[n+]1ccc(-c2nc(-c3ccc(-c4ccc(-c5nc(-c6cc[n+](CCO)cc6)c(C(F)(F)F)o5)cc4)cc3)oc2C(F)(F)F)cc1 [listing 2 of 2 here] | 23.8 | 1.5 |  |
| FC(F)(F)C(F)(F)C(F)(F)c1oc(-c2ccc(C(c3ccc(-c4nc(-c5cc[n+](CCCl)cc5)c(C(F)(F)C(F)(F)C(F)(F)F)o4)cc3)(C(F)(F)F)C(F)(F)F)cc2)nc1-c1cc[n+](CCCl)cc1 | 11.6 | 15.5 |  |
